Test system: MS2 coat protein
Assay: apparent Kd, MS2 coat protein; higher = weaker binding; RNA-MaP array; FMN 200 µM where present
Summary of the method: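 Designs on Illumina sequencing-chip clusters, transcribed by stalled E. coli RNA polymerase, were exposed to SNAP-549-labelled MS2 coat protein in doubling steps from 0.7 or 1.5 nM up to 3 µM, without and then with constant ligand. The buffer held 100 mM Tris-HCl pH 7.5, 80 mM KCl, 4 mM MgCl2, BSA, DTT, yeast tRNA and Tween-20. Apparent Kd values are medians of filtered per-cluster binding-curve fits to green signal normalised to red-channel RNA signal and control-cluster median Fmax.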

[1] = designed as: OFF switch for flavin mononucleotide, no ligand
[2] = ligand present: flavin mononucleotide, designed as: OFF switch for flavin mononucleotide
[3] = designed as: ON switch for flavin mononucleotide, no ligand
[4] = ligand present: flavin mononucleotide, designed as: ON switch for flavin mononucleotide

## UUAUUUUGUCAAGGAUAUGUAAUAUAGAUUAGAAAACAUGAGGAUCACCCAUGUAUAUGGUGGGAACAGAAGGUGAAUGGUUUA
[1]
  apparent Kd: 196 nM
[2]
  apparent Kd: 161 nM

## UUAUUUUUUGAGGAUAUGCGACGUUUUUUCGUCGUAGAAGGCGAUACAUGAGGAUCACCCAUGUUUAUGGGCAU
[1]
  apparent Kd: 89.7 nM
[2]
  apparent Kd: 157 nM

## UUCAAUCACAUAGGAUAUAGAAUAAUAAUUUUUUACAUGAGGAUCACCCAUGUUUUAUUGGGUUUCUAGAAGGAUGAGUUAUUA
[3]
  apparent Kd: 524 nM
[4]
  apparent Kd: 300 nM

## UUCAGCGAUCAAGGAUAUCUAUAUUCAUGAGGACAUGAGGAUCACCCAUGUUGAUUACCCAUGAGGGAGAAGGUGGACAUGAGG
[3]
  apparent Kd: 40.1 nM
[4]
  apparent Kd: 23.5 nM

## UUCAUGUGAGGAUAUGUGAUCUGCUUUCUGUUUAGAUGAUCACAGAAGGCACAUGAGGAUCACCCAUGUAGAUC
[2]
  apparent Kd: 22.6 nM

## UUCAUUAACAUGAGGAUCACCCAUGUUGGCCAGUCUCACACCAGAAGGCACGUUGAGCACAUCAGUGAGGAUAUGGGUGACAUA
[3]
  apparent Kd: 331 nM
[4]
  apparent Kd: 91 nM

## UUCCUCGUUGUGAGGAUAUCGUAUUCUUUUUGUUACGAGAAGGCACAUGAGGAUCACCCAUGUUUCUUGAUGUU
[1]
  apparent Kd: 19.5 nM
[2]
  apparent Kd: 68.8 nM

## UUCCUCUUAACAUGAGGAUCACCCAUGUAUUAUUUGGUAAUUGAGGAUAUAUUUUUAAUGUUUAUAUAGAAGGCAAAUACAGUU
[1]
  apparent Kd: 45.7 nM
[2]
  apparent Kd: 49.3 nM

## UUCGCUAAGGUGUAGCGAGACUUGCAAGAAGGGUGAAGAACAUGAGGAUCACCCAUGUAAGCCUUACAGGAUAUUGCUUGACGA
[3]
  apparent Kd: 106 nM
[4]
  apparent Kd: 36.4 nM

## UUCGGCGCAGGAUAUACAGUUCUGUGUUGAAUCGGCGCGGGACAUGAGGAUCACCCAUGUAGAAGGGUGUUGAA
[1]
  apparent Kd: 1160 nM
[2]
  apparent Kd: 578 nM

## UUCGUGCAGCUUUGUUGUACGCGUACAUGAGGAUCACCCAUGUAGGAUAUGGUACGCUUUGCGUGCUAGAAGGAUAUGGAGAGG
[1]
  apparent Kd: 13.2 nM
[2]
  apparent Kd: 15.4 nM

## UUCGUGCAGUUUUGCUGUACGCGUACAUGAGGAUCACCCAUGUAGGAUAUGGUAGGCUUUGCUUACUAGAAGGAUAGUGUGAUC
[1]
  apparent Kd: 163 nM
[2]
  apparent Kd: 33.8 nM

## UUCGUGUGACAGAAGGGUCUUUCAGGCUGGGAGGCAGGAUAUGUGACAUGAGGAUCACCCAUGUUGGUAUCGUCUGUGUGUACG
[1]
  apparent Kd: 6.7 nM
[2]
  apparent Kd: 14.6 nM

## UUGAGGUGCAAGAAGGAUCACAUGAGGAUCACCCAUGUCAUGUGAAGUCUCGAGAUUUUAUAUGGAUAGGAUAUUGCACCGAAC
[3]
  apparent Kd: 263 nM
[4]
  apparent Kd: 41.2 nM

## UUGCCACAUGAGGAUCACCCAUGUGAGGAUAUGGCCUGUUUGGCGUGUGCUGGCUCUGUCAGAAGGCGCGUGGG
[1]
  apparent Kd: 31.8 nM
[2]
  apparent Kd: 37.5 nM

## UUGCCUCAGAACAUGAGGAUCACCCAUGUGCUGCGGGCAACGUAGGAUAUGAUGGUGUGACACCAUCAGAAGGAUGAUGGUACC
[3]
  apparent Kd: 5.97 nM
[4]
  apparent Kd: 5.81 nM

## UUGCCUCAGAACAUGAGGAUCACCCAUGUGCUGUGGGCAACAUAGGAUAUGAUGGUAUUAUACCGUCAGAAGGAUGAUGGUACU
[3]
  apparent Kd: 5.34 nM
[4]
  apparent Kd: 5.06 nM

## UUGGACAGCUAGAGCUGCUAAGUACAUGAGGAUCACCCAUGUCAGGAUAUCCUUCCGCAAUGCGAGGAGAAGGGACAGGGUCCC
[1]
  apparent Kd: 75.4 nM
[2]
  apparent Kd: 179 nM

## UUGGACGUCGUAGGAUAUGUAGGAUAUUCCUACAUGAGGAUCACCCAUGUUGACACGGAAGAAGGACAGAAGGACGAUGUCCAU
[3]
  apparent Kd: 11.6 nM
[4]
  apparent Kd: 4.23 nM

## UUGGACGUCGUAGGAUAUGUAGGAUAUUCCUACAUGAGGAUCACCCAUGUUGACAUCGAAGAAGGACAGAAGGACGAUGUCCAU
[3]
  apparent Kd: 88 nM
[4]
  apparent Kd: 5.29 nM

## UUGGACGUCGUAGGAUAUGUAGGAUAUUCCUACAUGAGGAUCACCCAUGUUGACAUGGAACAAGGACAGAAGGACGAUGUCCAU
[3]
  apparent Kd: 493 nM
[4]
  apparent Kd: 17.4 nM

## UUGGACGUCGUAGGAUAUGUAGGAUAUUCCUACAUGAGGAUCACCCAUGUUGACAUGGAAGAAAGACAGAAGGACGAUGUCCAU
[3]
  apparent Kd: 325 nM
[4]
  apparent Kd: 8.48 nM

## UUGGACGUCGUAGGAUAUGUAGGAUAUUCCUACAUGAGGAUCACCCAUGUUGACAUGGAAGAAGGAGAGAAGGACGAUGUCCAU
[3]
  apparent Kd: 308 nM
[4]
  apparent Kd: 354 nM

## UUGGACGUCGUAGGAUAUGUAGGAUAUUCCUACAUGAGGAUCACCCAUGUUGACAUGGAAGAAGGCCAGAAGGACGAUGUCCAU
[3]
  apparent Kd: 930 nM
[4]
  apparent Kd: 100 nM

## UUGGACGUCGUAGGAUAUGUAGGAUAUUCCUACAUGAGGAUCACCCAUGUUGACAUGGAAGACGGACAGAAGGACGAUGUCCAU
[3]
  apparent Kd: 490 nM
[4]
  apparent Kd: 12.8 nM

## UUGGACGUCGUAGGAUAUGUAGGAUAUUCCUACAUGAGGAUCACCCAUGUUGACAUUGAAGAAGGACAGAAGGACGAUGUCCAU
[3]
  apparent Kd: 87.7 nM
[4]
  apparent Kd: 5.02 nM

## UUGGACGUCGUAGGAUAUGUAGGAUAUUCCUACAUGAGGAUCACCCAUGUUUACAUGGAAGAAGGACAGAAGGACGAUGUCCAU
[3]
  apparent Kd: 1320 nM
[4]
  apparent Kd: 14.5 nM

## UUGGACGUCGUAGGAUAUGUAGGAUAUUCGUACAUGAGGAUCACCCAUGUUGACAUGGAAGAAGGACAGAAGGACGAUGUCCAU
[3]
  apparent Kd: 12.2 nM
[4]
  apparent Kd: 4.55 nM

## UUGGACGUCGUAGGAUAUGUAGGAUUUUCCUACAUGAGGAUCACCCAUGUUGAAAUGGAAGAAGGACAGAAGGACGAUGUCCAU
[3]
  apparent Kd: 139 nM
[4]
  apparent Kd: 16.2 nM

## UUGGACGUCGUAGGAUAUGUAGGCUAUUCCUACAUGAGGAUCACCCAUGUUGACAUGGAAGAAGGACAGAAGGACGAUGUCCAU
[3]
  apparent Kd: 30.4 nM
[4]
  apparent Kd: 3.85 nM

## UUGGACGUCGUAGGAUAUGUCGGAUAUUCCUACAUGAGGAUCACCCAUGUUGACAUGGAAGAAGGACAGAAGGACGAUGUCCAU
[3]
  apparent Kd: 4.52 nM
[4]
  apparent Kd: 3.87 nM

## UUGGACGUCGUGGGAUAUGUAGGAUAUUCCUACAUGAGGAUCACCCAUGUUGACAUGGAAGAAGGACAGAAGGACGAUGUCCAU
[3]
  apparent Kd: 152 nM
[4]
  apparent Kd: 5.55 nM

## UUGGCGACGUAGAAGGGUGACAUGAGGAUCACCCAUGUGCCGAUAUUUCUCGAGAUAUGUCGGCCACAGGAUAUACGUGCCAUC
[3]
  apparent Kd: 59.3 nM
[4]
  apparent Kd: 31.9 nM

## UUGGGAUGCAAGAAGGGUGACAUGAGGAUCACCCAUGUGUUGUGAAUUCUCGAGAUUUUAUGACCAUAGGAUAUUGCACCGAAC
[3]
  apparent Kd: 28.5 nM
[4]
  apparent Kd: 12.2 nM

## UUGGUACAAGGAUAUACAUGAGGAUCACCCAUGUUUGGCAUCGCGCGUAUCUCUUCAGGUAGAAGGUGUGUUGA
[1]
  apparent Kd: 22.3 nM
[2]
  apparent Kd: 26.5 nM

## UUGGUCAGUCAGAAGGCUACAUUACAUGAGGAUCACCCAUGUCAAAAGUAGAGGAUAUGAAGUUCGCCAUGGUAAGAGCCUGUC
[3]
  apparent Kd: 34.7 nM
[4]
  apparent Kd: 6.26 nM

## UUGGUUCUCGUAGGAUAUGUAGGAUAUGCCUACAUGAGGAUCACCCAUGUUCGCAUGGCAGAAGGACAGAAGGACGAUCACCAU
[3]
  apparent Kd: 378 nM
[4]
  apparent Kd: 17.3 nM

## UUGGUUGUCGUAGGAUAUGUAGGAUAUUCCUACAUGAGGAUCACCCAUGUUCGCAUGGAAGAAGGACAGAAGGACGAUGACCAU
[3]
  apparent Kd: 1290 nM
[4]
  apparent Kd: 23.7 nM

## UUGUUAGCAGGAUAUAUCCACGACCACAUGAGGAUCACCCAUGUGGCCGCUUGAGGUUGUAUAGAAGGGCUUUGUU
[1]
  apparent Kd: 13.8 nM
[2]
  apparent Kd: 14.3 nM

## UUGUUAUAUGUAGGAUAUGCAUAUUAUUAUUAUGCAGAAGGACAUGAGGAUCACCCAUGUAUGUUGUUGUUAUAUAUUAUAUAU
[1]
  apparent Kd: 24.8 nM
[2]
  apparent Kd: 27.8 nM

## UUGUUAUAUGUAGGAUAUGCAUAUUAUUAUUAUGCAGAAGGACAUGAGGAUCACCCAUGUGUAUUGUUAUUAUAUAUUAUAUAU
[1]
  apparent Kd: 22.3 nM
[2]
  apparent Kd: 29.5 nM

## UUGUUAUAUGUAGGAUAUGCGUAUUAUUAUUAUGCAGAAGGACAUGAGGAUCACCCAUGUAUGUUGUUGUUAUAUAUUAUAUAU
[1]
  apparent Kd: 22.9 nM
[2]
  apparent Kd: 26.2 nM

## UUGUUGUAUGUAGGAUAUGCAUAUUAUUAUUAUGCAGAAGGACAUGAGGAUCACCCAUGUAUGUUAUUAUUAUAUGUUAUGUGU
[1]
  apparent Kd: 39.9 nM
[2]
  apparent Kd: 63.1 nM

## UUGUUGUAUGUAGGAUAUGCGUAUUAUUAUUAUGCAGAAGGACAUGAGGAUCACCCAUGUAUAUUAUUAUUAUAUAUUAUAUAU
[1]
  apparent Kd: 26.9 nM
[2]
  apparent Kd: 56.1 nM

## UUUAAUUAGUAAGGAUAUACUAGUGAUUAGCUUGUAGAAGGUACAGUCUUAUGUAUAACAAAUUAACAUGAGGAUCACCCAUGU
[3]
  apparent Kd: 10.6 nM
[4]
  apparent Kd: 7.99 nM

## UUUAUAAAUUAGAAGGCGAGAUGAAUUACAAUAGACAUGAGGAUCACCCAUGUGUACCCAUGUUUUGAGGAUAUAGUCAUAUAU
[3]
  apparent Kd: 743 nM
[4]
  apparent Kd: 585 nM

## UUUAUAUUCAGAGGAUAUUAAAGUAGUAUAACAUAAGAAGGCUGUUUGUUUUGUAAAGUAAUUCUACAUGAGGAUCACCCAUGU
[3]
  apparent Kd: 20.9 nM
[4]
  apparent Kd: 17 nM

## UUUCAGUUCACAUGAGGAUCACCCAUGUCGGUUCGCCCGGACAGAAGGCACCCAUGACAAUGCGGUGAGGAUAUGUCAACAAGG
[3]
  apparent Kd: 143 nM
[4]
  apparent Kd: 19.1 nM

## UUUCCUGGAGGAUAUACAUGAGGAUCACCCAUGUGGUUCGGAUUAAGCGGCUUACGCGGUAGAAGGUUAGACUU
[1]
  apparent Kd: 108 nM
[2]
  apparent Kd: 85.1 nM

## UUUCGGAGCAGAGGAUAUUACAUGAGGAUCACCCAUGUAUGAACCAAUAGCUGGAAACAGCAAUGUAAGAAGGCUGCUCCGACA
[1]
  apparent Kd: 11.2 nM
[2]
  apparent Kd: 182 nM

## UUUCGUCUCGAGAAGGUCUAUCGACAUGAGGAUCACCCAUGUUGCCAUGGAAGGAUAUCGAAGGCAGCACGGGAAAUAGUCCGG
[3]
  apparent Kd: 78.3 nM
[4]
  apparent Kd: 14 nM

## UUUGCAACAUGAGGAUCACCCAUGUAGGAUAUCGCUAUUGUAAUCAUGAAACAUGAUUACAAUAGCGAGAAGGACAUAUGUCCC
[1]
  apparent Kd: 7.56 nM
[2]
  apparent Kd: 8.59 nM

## UUUGCAUUCCGAGGAUAUUCAUUUAAUGACUUCACAUGAGGAUCACCCAUGUGGCGAUAGCCUAGGGAGAAGGCGGUUUGCUUU
[3]
  apparent Kd: 24.4 nM
[4]
  apparent Kd: 19.6 nM

## UUUGGGUGAGGAUAUCAGUCUGGAUCAGACUAGAUCCUGACUGAGAAGGCACAUGAGGAUCACCCAUGUGAGUU
[1]
  apparent Kd: 294 nM
[2]
  apparent Kd: 320 nM
